The target of test [1] is Sigma non-opioid intracellular receptor 1 (Rattus norvegicus, UniProt Q9R0C9). The test can be described thus: Binding affinity to sigma1 receptor in rat brain membranes. It is filed as cell membranes. The procedure, abridged:
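Radioligand displacement binding. IC50 is the concentration inhibiting 50% of specific radioligand binding, from 6–9 concentrations of the test drug, run in two or three experiments with duplicate samples. Apparent Ki came from nonlinear curve fitting. Compounds were tested as hydrochloride salts, or as free bases in some cases.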

Test [2] is described as follows: Selectivity ratio of Ki for sigma 2 receptor in rat liver membranes to Ki for sigma 1 receptor in guinea pig brain membranes. It is filed as cell membranes. As to conditions: Membrane.
Test [3] addresses T1, 3-beta-hydroxysteroid-Delta(8),Delta(7)-isomerase (Cavia porcellus, UniProt Q60490).
T1 sequence (Q60490 whole entry): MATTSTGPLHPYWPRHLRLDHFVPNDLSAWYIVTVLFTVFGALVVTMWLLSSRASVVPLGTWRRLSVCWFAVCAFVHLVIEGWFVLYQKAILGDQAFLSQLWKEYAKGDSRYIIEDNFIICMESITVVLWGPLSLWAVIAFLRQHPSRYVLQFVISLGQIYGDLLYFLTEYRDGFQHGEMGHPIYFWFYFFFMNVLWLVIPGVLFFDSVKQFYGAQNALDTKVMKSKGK
Put plainly: Displacement of [3H]-emopamil from delta(8)-delta(7) sterol isomerase in guinea pig liver membranes. It is filed as cell membranes, Membrane. The conditions noted are these: read-out: Ki(app). The procedure, abridged:
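Assay followed Moebius et al. Inhibition curves used 6–9 drug concentrations over two or three experiments run in duplicate. IC50 is the concentration giving 50% loss of specific radioligand binding. Apparent Ki came from nonlinear curve fitting.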

Test [4] addresses Sigma non-opioid intracellular receptor 1 (Cavia porcellus, UniProt Q60492). The test can be described thus: Displacement of [3H]-(+)-pentazocine from sigma1 receptor in guinea pig brain membranes without cerebellum. As to conditions: read-out: Ki(app). It is filed as cell membranes, Membrane. Background: Loss of bound radioactivity is the signal in a displacement assay; it reports binding, not function.

Test [5] can be described thus: Displacement of [3H]DTG from sigma 2 receptor in rat liver membranes. It is filed as cell membranes, Membrane. The conditions noted are these: read-out: Ki(app). The procedure, abridged:
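Sigma-2 site labelled with [3H]-DTG at 30 Ci/mmol, following Matsumoto et al. Curves used 6–9 concentrations of test drug, repeated in two or three experiments with duplicate samples. IC50 (50% inhibition of specific binding) and apparent Ki were obtained by nonlinear curve fitting.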

In test [6] the target is Sigma non-opioid intracellular receptor 1 (Cavia porcellus) (UniProt Q60492). The test can be described thus: Displacement of [3H]-(+)-pentazocine from sigma 1 receptor in guinea pig brain membranes at 10^-10 M. The conditions noted are these: Membrane. It is filed as cell membranes.
Chain of Sigma non-opioid intracellular receptor 1 (Cavia porcellus) (Q60492 whole entry): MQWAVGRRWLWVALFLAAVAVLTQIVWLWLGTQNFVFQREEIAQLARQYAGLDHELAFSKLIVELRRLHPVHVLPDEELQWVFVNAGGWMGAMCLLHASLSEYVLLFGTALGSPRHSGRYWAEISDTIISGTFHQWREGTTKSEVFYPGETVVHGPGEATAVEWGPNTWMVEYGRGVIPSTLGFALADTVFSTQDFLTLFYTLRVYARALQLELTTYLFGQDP

Some results are limits rather than exact numbers.

Chain of Sigma non-opioid intracellular receptor 1 (Cavia porcellus, UniProt Q60492) (Q60492 whole entry): as above
Chain of Sigma non-opioid intracellular receptor 1 (Rattus norvegicus, UniProt Q9R0C9) (Q9R0C9 whole entry): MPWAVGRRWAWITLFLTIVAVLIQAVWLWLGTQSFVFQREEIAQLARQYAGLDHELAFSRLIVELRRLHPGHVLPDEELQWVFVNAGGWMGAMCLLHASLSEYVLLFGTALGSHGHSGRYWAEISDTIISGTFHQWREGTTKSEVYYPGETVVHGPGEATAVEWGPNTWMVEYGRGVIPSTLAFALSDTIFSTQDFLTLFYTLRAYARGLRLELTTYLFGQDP

For the compound `CC1(C)CCCN(CCCC2CCCc3sccc32)C1` (racemic) [listing 1 of 3 here], the Ki in test [1] was > 3960 nM.

With `CC1(C)CCCN(CCNc2nc3ccccc3s2)C1`, the Ratio Ki in test [2] was determined as 1.3. The Ki worked out at 115 nM in test [3], 566 nM in test [4] and 742 nM in test [5].

`CC1(C)CCCN(Cc2cc3ccccc3o2)C1`: the Ratio Ki in test [2] is 0.4. The Ki amounted to 3690 nM in test [4] and 1810 nM in test [5].

In the case of `Cc1ccccc1NC(=N)Nc1ccccc1C` [DITOLYLGUANIDINE], the Ki in test [5] was found to be 34.3 nM.

`CC1(C)CCCN(CCCC2CCCc3sccc32)C1` (racemic) [listing 2 of 3 here]: the Ki in test [3] was found to be 3.07 nM; in test [4], 0.21 nM; in test [5] it was 38 nM.

For the compound `CC1(C)CCCN(CCCC2CCCc3[nH]ccc32)C1` (racemic), the Ratio Ki in test [2] is 4.4. Moreover, the results for the Ki in test [4] and in test [5] were 27.1 nM and 119 nM, respectively.

In the case of `CC1(C)CCCN(CCCc2cccc3sccc23)C1`, the Ratio Ki in test [2] is 1.2. For the same compound, the Ki in test [3] was 0.9 nM; in test [4] it was 52 nM; in test [5], 63.6 nM.

As for `CC1(C)CCCN(CCCn2ccc3ccccc32)C1`, the Ratio Ki in test [2] came out at 3.8. The Ki worked out at 50.9 nM in test [4] and 194 nM in test [5].

Consider `CC(C(O)c1ccc(O)cc1)N1CCC(Cc2ccccc2)CC1` (racemic) [IFENPRODIL], for which the Ki in test [3] is 15 nM.

Turning to `CC1(C)CCCN(CCCC2CCCCc3ccccc32)C1` (racemic), the Ratio Ki in test [2] came to 101. In addition, the figures for the Ki in test [3], in test [4] and in test [5] were 0.2 nM, 0.38 nM and 37.5 nM, respectively.

Regarding `COc1cccc2c1CCCC2CCCCN1CCCC(C)(C)C1` (stereo unspecified), in test [2], the Ratio Ki was 117. For the same compound, the Ki is 0.67 nM in test [3], 2.12 nM in test [4] and 247 nM in test [5].

For the compound `CC1(C)CCCN(CCCc2cccc3occc23)C1`, the Ratio Ki in test [2] was 0.7. The Ki stood at 1.1 nM in test [3], 63.5 nM in test [4] and 42.3 nM in test [5].

Take `CC1(C)CCCN(CCCc2c[nH]c3ccccc23)C1`: the Ratio Ki in test [2] was 2.6. Moreover, the Ki was 41.6 nM in test [4] and 110 nM in test [5].

As for `CC1(C)CCCN(CCCCN2CCCC(C)(C)C2)C1`, the Ratio Ki in test [2] is 29. Besides, the Ki in test [3] was 213 nM; in test [4], 14.1 nM; in test [5] it was 414 nM.

In the case of `CC1(C)CCCN(CCNc2nc3c(s2)C(=O)CCC3)C1`, the Ki in test [3], in test [4] and in test [5] was > 10000 nM each time.

For `CC1(C)CCCN(CCCCC2CCCCc3ccccc32)C1` (racemic), in test [2], the Ratio Ki amounted to 471. The results for the Ki in test [3], in test [4] and in test [5] were 7.3 nM, 0.14 nM and 65.9 nM, respectively.

In the case of `CC1(C)CCCN(CCNc2nccs2)C1`, the Ratio Ki in test [2] was determined as 7.2. Further, the Ki in test [3] turned out to be 1400 nM; in test [4], 459 nM; in test [5] it was 3330 nM.

With `CC1(C)CCCN(CCCCC2CCc3ccccc32)C1` (stereo unspecified), the Ratio Ki in test [2] turned out to be 138. Also, the Ki in test [3] amounted to 1.54 nM; in test [4] it was 1.75 nM; in test [5], 242 nM.

Regarding `CC1(C)CCCN(CCCCCC2CCCc3sccc32)C1` (racemic), the Ki in test [3] amounted to 2.11 nM; in test [5], 28.1 nM. Further, the inhibition (usually how much of the control response was suppressed) in test [6] is 78%.

Turning to `CC1(C)CCCN(CCCCC2CCCCC2)C1`, the Ratio Ki in test [2] stood at 19. The Ki was found to be 3.8 nM in test [3], 1.02 nM in test [4] and 19.6 nM in test [5].

With `CC1(C)CCCN(CCCC2CCCc3sccc32)C1` (racemic) [listing 3 of 3 here], the Ratio Ki in test [2] came out at 180.

For the compound `CC1(C)CCCN(CCCn2nnc3ccccc32)C1`, the Ratio Ki in test [2] turned out to be 5.6. The Ki was 339 nM in test [4] and 1990 nM in test [5].

In the case of `CC1(C)CCCN(CC(=O)Nc2nc3c(s2)C(=O)CCC3)C1`, the Ki in test [3], in test [4] and in test [5] was > 10000 nM throughout.

Values taken from ChEMBL document CHEMBL1926653, “Synthesis and binding assays of novel 3,3-dimethylpiperidine derivatives with various lipophilicities as σ₁ receptor ligands” (Bioorg Med Chem, 2011).
